PMC11319934 (PNAS Nexus, 2024)
pKd, pKi: −log10 of the molar value. Bridge positions count the residues as written; N and C are the ends. Square brackets hold non-standard residues; d marks the D form. Peptide text beside a SMILES is read from it. * marks the point of attachment. X1 = CN(C)c1ccc2c(-c3ccc(C(=O)*)cc3C(=O)[O-])c3ccc(=[N+](C)C)cc-3oc2c1; R5 = C=CCCC[C@@](C)(N)C(=O)O; S5 = C=CCCC[C@](C)(N)C(=O)O

Columns and labels:
[1] = system: His-MpMYC-Y-FLAG (MpMYC-Y(102-299)); assay: Fluorescence anisotropy; type: binding, Marchantia polymorpha; details: ratio of Kd of 1 to Kd of the peptide
Outline: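 FA titration of 100 nM TMR-labelled peptide with His-MpMYC-Y-FLAG (0–2 µM), added dropwise. Conditions: 25°C, 20 mM Tris-HCl pH 8.0, 200 mM NaCl, 10% glycerol, 10% cOmplete EDTA-free, no 2-mercaptoethanol (MYC family). Read at ex/em 543/573.5 nm, triplicate points. Apparent Kd from nonlinear fitting; values compared as Kd ratios.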

[2] = system: OPDA-responsive marker genes in Marchantia gemmalings; assay: RT-qPCR of OPDA-responsive marker genes in M. polymorpha; type: in vivo, Marchantia polymorpha; details: 4 (10 µM) with OPDA (50 µM), 6 h
[3] = system: JA-responsive marker genes in Arabidopsis seedlings; assay: RT-qPCR of JA-responsive marker genes in A. thaliana; type: in vivo, Arabidopsis thaliana
Outline: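 Col-0 or mutant (e.g. myc234) seedlings grown at 22°C, 16 h light/8 h dark. At 7 days, treated in half-strength MS liquid medium with MeJA (50 µM) and/or test compound (10 µM). Exposure 2 h for AOS, OPR3, MYC2, ORA59 and 8 h for VSP2, PDF1.2, ACT. Total RNA extracted; oligo-dT-primed cDNA; RT-qPCR (n = 4). One-way ANOVA/Tukey's HSD.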

[4] = system: M. polymorpha gemmalings (Tak-1); assay: Growth; type: in vivo, Marchantia polymorpha; details: Tak-1 gemmalings, 4 (10 µM) with OPDA (50 µM), n = 24
Outline: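 Tak-1 gemmalings grown 2 weeks on half-strength Gamborg's B5 with 1% agar, containing OPDA (50 µM) ± test compound (10 µM). Continuous light 50–60 µmol m-2 s-1, 22°C. Plant area measured in mm2 (n = 24). Experiment repeated three times; one-way ANOVA/Tukey's HSD, P < 0.01.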

[5] = biological target: T1, His-EIL1-FLAG (Arabidopsis thaliana, UniProt Q9SLH0); assay: Fluorescence anisotropy; type: binding
T1 sequence (Q9SLH0 201-501): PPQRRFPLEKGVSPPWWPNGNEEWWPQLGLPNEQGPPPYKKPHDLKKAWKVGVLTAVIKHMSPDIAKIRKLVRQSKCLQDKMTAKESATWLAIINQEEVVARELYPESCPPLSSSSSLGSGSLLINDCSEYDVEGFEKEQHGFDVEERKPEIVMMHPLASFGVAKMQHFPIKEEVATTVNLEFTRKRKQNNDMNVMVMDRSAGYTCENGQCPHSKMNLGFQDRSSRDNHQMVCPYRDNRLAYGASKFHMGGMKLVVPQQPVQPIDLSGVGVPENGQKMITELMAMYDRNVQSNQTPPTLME
Outline: (§1)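 FA titration at 25°C in 20 mM Tris-HCl pH 8.0, 200 mM NaCl, 10% glycerol, 10% cOmplete EDTA-free, with 2-mercaptoethanol (EIN3/EIL1 family). Protein added dropwise to 100 nM TMR-labelled peptide; His-EIN3-FLAG titrated 0–2 µM. Anisotropy read at ex/em 543/573.5 nm. Each point is the average of three independent measurements. Apparent Kd obtained by nonlinear curve fitting.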

[6] = biological target: T2, His-EIN3-FLAG (His6-SUMO-EIN3(200–500)-FLAG) (Arabidopsis thaliana, UniProt O24606); assay: Fluorescence anisotropy; type: binding
T2 sequence (O24606 200-500): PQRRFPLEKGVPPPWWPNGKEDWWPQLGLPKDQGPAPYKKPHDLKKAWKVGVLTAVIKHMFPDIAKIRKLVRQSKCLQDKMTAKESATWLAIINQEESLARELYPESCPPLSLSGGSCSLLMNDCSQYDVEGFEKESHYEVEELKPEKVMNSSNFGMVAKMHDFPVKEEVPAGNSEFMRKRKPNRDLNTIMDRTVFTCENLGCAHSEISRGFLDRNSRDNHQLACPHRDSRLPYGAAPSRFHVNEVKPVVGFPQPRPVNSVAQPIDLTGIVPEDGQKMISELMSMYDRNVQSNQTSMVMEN
Outline: as §1

[7] = biological target: T3, biotin-MED25^CMIDM/His-MYC3-FLAG complex (Arabidopsis thaliana, UniProt Q9FIP9); assay: AlphaLISA inhibitory assay MED25CMIDM/MYC3; type: biochemical
T3 sequence (Q9FIP9 44-238): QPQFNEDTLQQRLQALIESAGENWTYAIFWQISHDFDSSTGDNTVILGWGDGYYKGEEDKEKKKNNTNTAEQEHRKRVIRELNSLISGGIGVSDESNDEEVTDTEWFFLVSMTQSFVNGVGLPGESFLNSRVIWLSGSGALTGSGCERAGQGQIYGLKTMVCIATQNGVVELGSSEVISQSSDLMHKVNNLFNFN
Outline: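 Competition AlphaLISA: biotin-MED25CMIDM (150 nM) with His-MYC3-FLAG (50 nM). TMR-conjugated test peptides titrated 0–3 µM to generate inhibition curves. Run in triplicate; mean and SD reported.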

[8] = system: A. thaliana seedlings (Col-0); assay: Root growth of A. thaliana seedlings with MeJA; type: in vivo, Arabidopsis thaliana; details: Col-0 seedlings, co-treatment 4 (10 µM) with MeJA (50 µM), n = 15
Outline: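 Surface-sterilized Col-0 seeds stratified 2–3 days at 4°C. Grown on half-strength MS plates (2% sucrose, 0.4% gellan gum) with MeJA (50 µM) ± test compound (10 µM), under 16 h light (75 µmol m-2 s-1)/8 h dark at 22°C. Whole-seedling root length measured (n = 15). Repeated three times; one-way ANOVA/Tukey's HSD, P < 0.01.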

[9] = biological target: T4, His-MYC3-FLAG (His6-SUMO-MYC3(44–238)-FLAG) (Arabidopsis thaliana, UniProt Q9FIP9); assay: Fluorescence anisotropy; type: binding
T4 sequence (Q9FIP9 44-238): T3 sequence (Q9FIP9 44-238)

[10] = system: A. thaliana seedlings (Col-0); assay: Secondary metabolite quantification in A. thaliana; type: in vivo, Arabidopsis thaliana; details: Col-0 seedlings, 4 (10 µM) with MeJA (50 µM), 4 days, n = 4, LC/MS
Outline: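 7-day-old Col-0 seedlings treated 4 days with MeJA (50 µM) ± test compound (10 µM). Glucobrassicin (i-3ym) and p-coumaroyl agmatine accumulation quantified (n = 4). Experiment repeated three times; one-way ANOVA/Tukey's HSD, P < 0.01.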

SMILES: CC[C@H](C)[C@H](NC(=O)[C@H](CCCCN)NC(=O)[C@H](CO)NC(=O)[C@@H](NC(=O)[C@]1(C)CCCC=CCCC[C@](C)(NC(=O)[C@H](CCCNC(=N)N)NC(=O)[C@H](Cc2ccccc2)NC(=O)[C@H](CO)NC(=O)[C@H](CCCNC(=N)N)NC(=O)[C@H](CCCNC(=N)N)NC(=O)[C@H](CCCNC(=N)N)NC(=O)[C@H](CC(=O)O)NC(=O)[C@H](CC(C)C)NC(=O)[C@H](Cc2ccccc2)NC(=O)[C@H](CCCCN)NC(=O)[C@H](CCC(N)=O)NC(=O)[C@H](Cc2ccccc2)NC(=O)c2ccc(-c3c4ccc(=[N+](C)C)cc-4oc4cc(N(C)C)ccc34)c(C(=O)[O-])c2)C(=O)N[C@@H]([C@@H](C)CC)C(=O)N[C@@H](CCC(N)=O)C(=O)NCC(=O)N1)[C@@H](C)CC)C(=O)N[C@@H](CC(=O)O)C(=O)N1CCC[C@H]1C(=O)N[C@@H](CCC(=O)O)C(=O)N[C@]1(C)CCCC=CCCC[C@@](C)(C(=O)N[C@@H](CC(C)C)C(=O)N[C@@H](CC(C)C)C(=O)N[C@@H](C)C(=O)N[C@@H](CO)C(=O)N[C@H](C(=O)O)[C@@H](C)O)NC(=O)[C@H](CCCCN)NC(=O)[C@H]([C@@H](C)CC)NC1=O [compound 4] (X1-FQKFLDRRRSFR[S5]IQG[S5]ISKIDPE[R5]IK[S5]LLAST-OH; staple 13-17, 25-28)
- fold lower Kd with MpMYC-Y than 1 [1]: 46 fold
- bioactivity on marker gene expression in MpMYC-Y knockout mutant mpmycy [2]: completely abolished
- marker gene expression, peptide alone ([3]; 7-day-old Col-0, 4 (10 µM) alone without MeJA, 2 or 8 h): almost no effects
- expression of ORA59 and ACT (EIN3/EIL1-marker genes) ([3]; 7-day-old Col-0, 4 (10 µM) with MeJA (50 µM), 2 or 8 h): activated
- MeJA-induced expression of MYC-mediated marker genes (VSP2, AOS, OPR3, MYC2) ([3]; 7-day-old Col-0, 4 (10 µM) with MeJA (50 µM), 2 or 8 h, n = 3 or 4): significantly suppressed
- expression of PDF1.2 (EIN3/EIL1-mediated marker gene) compared with MeJA alone ([3]; 7-day-old Col-0, 4 (10 µM) with MeJA (50 µM), 8 h): strongly activated
- expression pattern of VSP2 and PDF1.2 on myc234 compared to MeJA alone ([3]; MYC triple mutant myc234, 4 (10 µM) with MeJA (50 µM), 8 h, n = 4): did not significantly change
- expression pattern of VSP2 and PDF1.2 on ein2-1 compared to MeJA alone ([3]; ein2-1 mutant, 4 (10 µM) with MeJA (50 µM), 8 h, n = 3 or 4): did not significantly change
- effect on OPDA growth inhibitory effects (plant area) [4]: partially suppressed
- pKd [5]: 6.94
- pKd [6]: 6.98
- pKi [7]: 7.15
- effect on MeJA growth inhibitory effects (root length) [8]: partially suppressed
- pKd [9]: 8.30
- fold lower Kd with His-MYC3-FLAG than that of 1 ([9]; ratio of Kd of 1 to Kd of the peptide): 42 fold
- MeJA-triggered accumulation of p-coumaroyl agmatine (CouAgm) compared to MeJA alone [10]: significantly enhanced
- MeJA-triggered glucosinolate (glucobrassicin, i-3ym) accumulation [10]: significantly suppressed
